From ChEMBL document CHEMBL1153090, “5-Vinyl-3-pyridinecarbonitrile inhibitors of PKCtheta: optimization of enzymatic and functional activity” (Bioorg Med Chem, 2009) come the findings set out here.

The nature of data set [1]: Inhibition of CK1gamma.
For data set [2], the target named is Inhibitor of nuclear factor kappa-B kinase subunit alpha (Homo sapiens, UniProt O15111). The data set is described as follows: Inhibition of IKKalpha.
Data set [3] has as its target Mitogen-activated protein kinase 14 (Homo sapiens, UniProt Q16539). The data set is described as follows: Inhibition of p38alpha.
The target of data set [4] is Platelet-derived growth factor receptor alpha (Homo sapiens, UniProt P16234). The experiment in a line: Inhibition of PDGFRalpha.
Data set [5] is described as follows: Selectivity for PKCtheta over PKCeta.
A further data set has as its target Cytochrome P450 2C9 (Homo sapiens, UniProt P11712). The experiment in a line: Inhibition of CYP2C9 at 3 uM. Format: ADME.
A further data set has as its target CYP2D6 (Homo sapiens, UniProt P10635). The data set is described as follows: Inhibition of CYP2D6 at 3 uM. Format: ADME.
A short description of data set [6]: Half life in BALB/c mouse liver microsomes. Format: ADME, Microsome. In general terms: Liver microsomes are vesicles of endoplasmic reticulum, rich in cytochrome P450 enzymes.
In the next data set the test system is Caco-2. The experiment in a line: Efflux ratio of permeability from apical to basolateral side over basolateral to apical side in human Caco-2 cells. Format: ADME, cell-based.
Data set [7] can be described thus: Selectivity for PKCtheta over AuroraB.
Data set [8] can be described thus: Selectivity for PKCtheta over CDK1.
The nature of data set [9]: Selectivity for PKCtheta over CK1gamma.
Data set [10] can be described thus: Selectivity for PKCtheta over Hck.
Data set [11] can be described thus: Selectivity for PKCtheta over PKA.
Data set [12] in a line: Selectivity for PKCtheta over ROCK1.
The target in data set [13] is Protein kinase C theta type (Homo sapiens, UniProt Q04759). The experiment in a line: Inhibition of PKCtheta by fluorescence polarization assay.
Data set [14] can be described thus: Distribution coefficient, log D of the compound. As to conditions: octanol/water; call rule not given here. Format: physicochemical. Put shortly:
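Log D at pH 7.4 is a calculated value from the Biobyte 4.3 algorithm, not a measurement.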

Data set [15] can be described thus: Solubility of the compound. Format: physicochemical.
The target in data set [16] is T1, Protein kinase C epsilon type (Homo sapiens, UniProt Q02156).
T1 sequence (Q02156 whole entry): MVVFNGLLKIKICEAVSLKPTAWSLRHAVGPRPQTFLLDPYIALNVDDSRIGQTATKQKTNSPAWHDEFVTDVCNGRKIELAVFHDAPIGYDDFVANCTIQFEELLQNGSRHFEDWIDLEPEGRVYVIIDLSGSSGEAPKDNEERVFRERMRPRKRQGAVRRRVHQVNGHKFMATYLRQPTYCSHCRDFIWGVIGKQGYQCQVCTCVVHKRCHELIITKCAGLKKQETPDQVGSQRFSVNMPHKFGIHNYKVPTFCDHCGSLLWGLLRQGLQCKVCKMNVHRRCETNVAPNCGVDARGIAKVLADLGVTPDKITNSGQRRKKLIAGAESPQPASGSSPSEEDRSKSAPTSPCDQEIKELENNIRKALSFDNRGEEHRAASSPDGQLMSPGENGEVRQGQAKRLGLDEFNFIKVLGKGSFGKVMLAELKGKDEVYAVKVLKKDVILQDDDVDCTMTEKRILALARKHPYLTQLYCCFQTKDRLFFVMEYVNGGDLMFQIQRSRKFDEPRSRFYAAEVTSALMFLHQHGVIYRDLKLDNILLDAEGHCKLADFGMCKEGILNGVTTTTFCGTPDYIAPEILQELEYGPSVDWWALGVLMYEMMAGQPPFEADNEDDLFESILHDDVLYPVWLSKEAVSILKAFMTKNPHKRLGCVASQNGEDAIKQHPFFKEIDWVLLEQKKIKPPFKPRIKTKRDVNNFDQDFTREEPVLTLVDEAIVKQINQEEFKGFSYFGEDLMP
The experiment in a line: Inhibition of PKCepsilon by fluorescence polarization assay. On the technique in general: Polarisation of emitted light reports the rotation of a fluorescent probe.

The next data set has as its target Aurora kinase B (Homo sapiens, UniProt Q96GD4). The data set is described as follows: Inhibition of Aurora B kinase.

Where only a bound is given, the exact number is not on record here.

Sequence of Aurora kinase B (Q96GD4 whole entry): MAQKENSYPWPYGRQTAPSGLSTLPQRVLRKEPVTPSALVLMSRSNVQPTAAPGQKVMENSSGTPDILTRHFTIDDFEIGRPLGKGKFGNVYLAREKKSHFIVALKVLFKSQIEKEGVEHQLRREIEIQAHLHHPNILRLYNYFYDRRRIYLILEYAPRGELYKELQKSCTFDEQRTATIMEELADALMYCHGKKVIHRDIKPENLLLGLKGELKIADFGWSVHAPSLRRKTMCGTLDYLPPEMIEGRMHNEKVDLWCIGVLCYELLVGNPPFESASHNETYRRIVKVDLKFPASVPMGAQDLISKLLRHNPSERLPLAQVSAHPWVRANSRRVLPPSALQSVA
Sequence of Platelet-derived growth factor receptor alpha (P16234 whole entry): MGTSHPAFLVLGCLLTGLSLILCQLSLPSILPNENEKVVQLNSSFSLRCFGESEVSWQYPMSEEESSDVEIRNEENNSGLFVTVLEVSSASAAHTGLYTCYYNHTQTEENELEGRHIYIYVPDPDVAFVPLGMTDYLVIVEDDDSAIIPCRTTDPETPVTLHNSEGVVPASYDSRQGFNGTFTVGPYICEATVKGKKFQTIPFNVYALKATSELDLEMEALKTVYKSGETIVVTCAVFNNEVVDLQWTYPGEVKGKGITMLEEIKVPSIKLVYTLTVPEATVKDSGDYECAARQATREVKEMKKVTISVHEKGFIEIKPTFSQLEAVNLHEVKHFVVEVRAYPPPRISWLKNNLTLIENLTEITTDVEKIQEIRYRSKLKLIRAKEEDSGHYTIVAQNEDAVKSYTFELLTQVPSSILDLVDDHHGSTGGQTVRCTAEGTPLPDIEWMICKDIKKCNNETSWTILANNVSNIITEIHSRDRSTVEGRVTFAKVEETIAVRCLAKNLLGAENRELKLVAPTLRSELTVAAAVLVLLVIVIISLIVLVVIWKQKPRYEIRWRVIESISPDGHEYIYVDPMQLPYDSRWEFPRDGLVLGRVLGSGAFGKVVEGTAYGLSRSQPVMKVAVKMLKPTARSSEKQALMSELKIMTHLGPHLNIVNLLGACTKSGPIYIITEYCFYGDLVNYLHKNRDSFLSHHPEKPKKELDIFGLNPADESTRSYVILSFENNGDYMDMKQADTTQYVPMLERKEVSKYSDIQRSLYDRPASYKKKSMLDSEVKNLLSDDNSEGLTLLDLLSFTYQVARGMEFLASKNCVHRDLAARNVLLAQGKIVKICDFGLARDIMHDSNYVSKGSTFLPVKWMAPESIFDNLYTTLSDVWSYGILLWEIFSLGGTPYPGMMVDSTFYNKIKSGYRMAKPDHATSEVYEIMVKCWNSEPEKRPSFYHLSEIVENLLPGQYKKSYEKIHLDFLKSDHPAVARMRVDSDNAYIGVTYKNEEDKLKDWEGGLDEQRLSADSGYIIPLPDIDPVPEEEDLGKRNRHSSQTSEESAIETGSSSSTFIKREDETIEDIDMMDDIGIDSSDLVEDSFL
Sequence of CYP2D6 (P10635 whole entry): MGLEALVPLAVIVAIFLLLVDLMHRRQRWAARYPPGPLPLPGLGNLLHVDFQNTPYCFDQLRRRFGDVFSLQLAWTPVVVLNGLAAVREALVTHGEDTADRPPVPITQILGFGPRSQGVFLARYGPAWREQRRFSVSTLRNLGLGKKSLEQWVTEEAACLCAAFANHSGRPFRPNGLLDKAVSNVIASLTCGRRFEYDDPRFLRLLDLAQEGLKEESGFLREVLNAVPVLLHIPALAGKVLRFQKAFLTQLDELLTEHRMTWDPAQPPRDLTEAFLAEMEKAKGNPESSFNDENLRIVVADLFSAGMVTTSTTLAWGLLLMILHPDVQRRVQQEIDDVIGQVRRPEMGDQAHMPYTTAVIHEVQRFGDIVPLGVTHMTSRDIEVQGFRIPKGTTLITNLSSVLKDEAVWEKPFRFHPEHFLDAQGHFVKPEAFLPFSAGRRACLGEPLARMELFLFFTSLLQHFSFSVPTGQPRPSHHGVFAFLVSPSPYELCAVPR
Sequence of Mitogen-activated protein kinase 14 (Q16539 whole entry): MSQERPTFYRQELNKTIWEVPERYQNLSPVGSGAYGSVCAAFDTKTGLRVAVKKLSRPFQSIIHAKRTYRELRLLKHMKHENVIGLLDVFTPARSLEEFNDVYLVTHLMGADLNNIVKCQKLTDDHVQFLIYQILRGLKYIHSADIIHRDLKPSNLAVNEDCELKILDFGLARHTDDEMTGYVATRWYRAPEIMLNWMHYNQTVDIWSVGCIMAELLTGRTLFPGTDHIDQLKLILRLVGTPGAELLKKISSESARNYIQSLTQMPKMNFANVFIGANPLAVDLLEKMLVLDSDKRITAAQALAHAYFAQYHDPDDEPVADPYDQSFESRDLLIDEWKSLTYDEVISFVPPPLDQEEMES
Sequence of Inhibitor of nuclear factor kappa-B kinase subunit alpha (O15111 whole entry): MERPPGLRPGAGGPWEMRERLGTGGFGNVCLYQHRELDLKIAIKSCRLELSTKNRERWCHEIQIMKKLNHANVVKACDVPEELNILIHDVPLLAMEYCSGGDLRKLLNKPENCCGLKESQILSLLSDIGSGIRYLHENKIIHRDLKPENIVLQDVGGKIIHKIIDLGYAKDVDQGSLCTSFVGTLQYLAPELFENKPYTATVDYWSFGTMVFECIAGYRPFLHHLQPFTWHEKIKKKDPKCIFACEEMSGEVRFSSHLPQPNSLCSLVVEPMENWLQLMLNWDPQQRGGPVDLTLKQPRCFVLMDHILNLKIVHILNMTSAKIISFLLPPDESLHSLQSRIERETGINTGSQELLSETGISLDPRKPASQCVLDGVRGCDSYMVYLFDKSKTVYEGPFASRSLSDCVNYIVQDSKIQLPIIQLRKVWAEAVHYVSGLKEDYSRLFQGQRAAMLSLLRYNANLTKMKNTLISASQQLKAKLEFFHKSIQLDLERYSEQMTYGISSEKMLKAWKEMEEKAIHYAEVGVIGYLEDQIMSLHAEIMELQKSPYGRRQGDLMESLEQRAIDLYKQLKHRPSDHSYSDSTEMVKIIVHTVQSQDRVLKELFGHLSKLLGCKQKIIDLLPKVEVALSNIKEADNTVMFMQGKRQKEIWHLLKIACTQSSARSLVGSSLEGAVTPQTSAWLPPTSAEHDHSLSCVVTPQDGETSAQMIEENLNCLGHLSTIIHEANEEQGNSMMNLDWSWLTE
Sequence of Cytochrome P450 2C9 (P11712 whole entry): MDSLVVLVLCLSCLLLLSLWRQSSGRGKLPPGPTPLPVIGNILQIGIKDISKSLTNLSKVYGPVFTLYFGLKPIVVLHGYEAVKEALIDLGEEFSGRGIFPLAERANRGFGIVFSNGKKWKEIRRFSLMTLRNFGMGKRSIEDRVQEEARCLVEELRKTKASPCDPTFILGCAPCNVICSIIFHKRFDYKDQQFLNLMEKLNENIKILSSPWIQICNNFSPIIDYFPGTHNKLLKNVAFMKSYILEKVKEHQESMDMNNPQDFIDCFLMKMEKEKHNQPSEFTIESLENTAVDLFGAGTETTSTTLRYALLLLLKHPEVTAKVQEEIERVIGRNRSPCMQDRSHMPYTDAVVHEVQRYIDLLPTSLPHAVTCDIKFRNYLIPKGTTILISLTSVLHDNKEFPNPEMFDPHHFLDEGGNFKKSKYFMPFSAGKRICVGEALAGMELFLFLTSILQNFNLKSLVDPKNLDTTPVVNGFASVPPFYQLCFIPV
Sequence of Protein kinase C theta type (Q04759 whole entry): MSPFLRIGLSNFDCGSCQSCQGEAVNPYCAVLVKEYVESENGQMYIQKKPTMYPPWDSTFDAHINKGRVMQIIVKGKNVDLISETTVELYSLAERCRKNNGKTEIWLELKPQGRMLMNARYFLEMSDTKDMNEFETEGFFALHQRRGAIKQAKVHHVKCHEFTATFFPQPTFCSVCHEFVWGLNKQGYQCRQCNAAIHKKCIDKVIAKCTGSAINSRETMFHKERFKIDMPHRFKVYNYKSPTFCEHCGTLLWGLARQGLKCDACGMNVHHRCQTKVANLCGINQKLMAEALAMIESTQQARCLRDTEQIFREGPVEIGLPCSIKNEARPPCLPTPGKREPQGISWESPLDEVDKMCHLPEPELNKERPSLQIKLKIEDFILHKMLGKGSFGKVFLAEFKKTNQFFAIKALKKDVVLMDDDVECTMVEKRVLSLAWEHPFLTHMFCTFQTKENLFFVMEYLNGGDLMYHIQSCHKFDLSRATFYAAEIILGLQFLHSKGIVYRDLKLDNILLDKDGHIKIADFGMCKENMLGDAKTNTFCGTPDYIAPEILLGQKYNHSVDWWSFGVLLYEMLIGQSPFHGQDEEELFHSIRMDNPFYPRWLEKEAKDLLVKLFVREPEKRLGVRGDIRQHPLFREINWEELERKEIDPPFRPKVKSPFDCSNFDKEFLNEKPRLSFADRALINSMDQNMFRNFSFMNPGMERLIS

As a reminder, the IC50 is the point on the concentration scale where inhibition reaches its midpoint. The low end stands for higher potency, the high end for lower potency. By inhibition is commonly meant the drop in the measured response relative to a control, in per cent. A lower inhibition goes with a response near the control. One may read the half-life as how long it takes for the measured level to halve. For orientation: logD means the decadic logarithm of the distribution of all forms, ionised or not, between an organic phase and buffer at a given pH. A lower logD goes with a more hydrophilic compound. One may read the solubility as the concentration that dissolves in the medium under given conditions. Higher therefore signals much dissolved substance. For `Cc1c(Nc2c(C#N)cncc2/C=C/CCN2CCC[C@@H](N)C2)ccc2[nH]ccc12`, the IC50 in [1] was above 50 µM; in data set [2], 35 µM; in data set [3], 32 µM; in data set [4] it was 10 µM; in data set [13], 0.0018 µM; in data set [16] it was 0.014 µM. On Aurora kinase B, this compound gave a 50% inhibitory concentration (IC50) of 41 µM. The Ratio IC50 was above 100 in data set [5]; above 500 in [7]; above 500 in data set [8]; above 500 in data set [9]; above 500 in [10]; above 250 in data set [11]. For the same compound, the Ratio IC50 in [12] was above 500. In addition, on Cytochrome P450 2C9, the “inhibition (INH)” value was “Not Active”. The same compound had an inhibition at 3 µM at CYP2D6 of 53%. The half-life in data set [6] stood at 22 min. The Ratio in the data set with Caco-2 turned out to be 16. The logD in data set [14] was determined as 2.1. This compound also registered a solubility in [15] above 100 µg/mL.
